The structures appear in SMILES notation. pIC50: −log10 of the molar value. Active and inactive are the calls of the source. No cut-off for these calls is given here.

The target of experiment [1] is Dual specificity tyrosine-phosphorylation-regulated kinase 1B (Homo sapiens) (UniProt Q9Y463). Nature of the experiment: Inhibition of recombinant full-length human DYRK1B at 1 uM using RRRFRPASPLRGPPK as substrate measured after 40 mins in presence of [gamma33P]ATP by scintillation counting method relative to control.
Experiment [2] concerns MDA-MB-231. In words: Antiproliferative activity against human MDA-MB-231 cells assessed as inhibition of cell viability after 72 hrs by CCK-8 assay. The experiment is classed as functional, cell-based. As to conditions: MDA-MB-231, 72 h. In short, it runs like this:
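Cells kept at 37 °C, 5% CO2 in DMEM or RPMI-1640 with 10% FBS and 1% penicillin/streptomycin, then seeded at 3000 cells/well (adherent) or 10,000 cells/well (suspension). Exposed to a range of concentrations for 72 h. CCK-8 added for 1-4 h before reading A450. […] Three independent experiments.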

Experiment [3] deals with Proto-oncogene tyrosine-protein kinase Src (Homo sapiens) (UniProt P12931). Nature of the experiment: Inhibition of human Src (1 to 530 residues) at 1 uM using GGEEEEYFELVKKKK as substrate measured after 40 mins in presence of [gamma33P]ATP by scintillation counting method relative to control. In short, it runs like this:
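Percent inhibition of kinase activity at a single compound concentration, measured by the outsourced Eurofins KinaseProfiler panel. Values are the mean of two independent experiments.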

Experiment [4] addresses Calcium/calmodulin-dependent protein kinase type 1 (Homo sapiens) (UniProt Q14012). In words: Inhibition of recombinant human CaMK1 (2 to end residues) at 1 uM using calmodulin as substrate measured after 40 mins in presence of [gamma33P]ATP by scintillation counting method relative to control.
Experiment [5] concerns the target Serine/threonine-protein kinase WNK2 (Homo sapiens) (UniProt Q9Y3S1). Nature of the experiment: Inhibition of recombinant human WNK2 (166 to 489 residues) at 1 uM using MBP as substrate measured after 40 mins in presence of [gamma33P]ATP by scintillation counting method relative to control.
Experiment [6] relates to Serine/threonine-protein kinase Nek4 (Homo sapiens), P51957 [P225A]. In words: Inhibition of recombinant full-length human NEK4 P225A mutant at 1 uM using myelin basic protein as substrate measured after 40 mins in presence of [gamma33P]ATP by scintillation counting method relative to control.
The target of experiment [7] is FKBP12A/mTOR (Homo sapiens) (UniProt P62942+P42345). In words: Inhibition of recombinant full-length human mTOR/FKBP12 at 1 uM measured after 40 mins in presence of [gamma33P]ATP by scintillation counting method relative to control. The experiment is classed as protein-complex assay.
Experiment [8] concerns the target Serine/threonine-protein kinase MRCK alpha (Homo sapiens) (UniProt Q5VT25). Nature of the experiment: Inhibition of recombinant human MRCKalpha (1 to 473 residues) at 1 uM using KKRNRTLTV as substrate measured after 40 mins in presence of [gamma33P]ATP by scintillation counting method relative to control.
Experiment [9] has as its target Interferon-induced, double-stranded RNA-activated protein kinase (Homo sapiens) (UniProt P19525). Nature of the experiment: Inhibition of recombinant human PKR (252 to end residues) at 1 uM using RSRSRSRSRSRSRSR as substrate measured after 40 mins in presence of [gamma33P]ATP by scintillation counting method relative to control. A digest of the protocol: (§1)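 Single-point inhibition at 1 µM was measured in the Eurofins KinaseProfiler panel. Values are the mean of two independent experiments.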

The subject of experiment [10] is Platelet-derived growth factor receptor alpha (Homo sapiens), P16234 [D842V]. In words: Inhibition of recombinant human PDGFRalpha (550 to end residues) D842V mutant at 1 uM using GGMEDIYFEFMGGKKK as substrate measured after 40 mins in presence of [gamma33P]ATP by scintillation counting method relative to control.
Experiment [11] deals with A549. In words: Induction of apoptosis in human A549 cells assessed as activation of caspase 3 at 0.25 to 1 uM after 24 hrs by Western blot analysis. The class given is functional, cell-based. A digest of the protocol:
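A549 or H1299 cells exposed to the indicated concentrations for 24 h. Protein extracts then immunoblotted for apoptosis-pathway proteins (Bcl2, Bim, cleaved caspase 3).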

In experiment [12] the test system is NCI-H1299. Nature of the experiment: Inhibition of tumorsphere formation in human H1299 cells assessed as decrease in number of spheres at 0.25 to 1 uM after 2 weeks by microscopic analysis. The class given is functional, cell-based.
For experiment [13], the system named is Dual specificity protein kinase TTK (Homo sapiens), P33981 [S389A]. Nature of the experiment: Inhibition of recombinant full-length human TTK S389A mutant at 1 uM using MBP as substrate measured after 40 mins in presence of [gamma33P]ATP by scintillation counting method relative to control.
Experiment [14] concerns the target Tyrosine-protein kinase CSK (Homo sapiens) (UniProt P41240). In words: Inhibition of recombinant full-length human CSK at 1 uM using poly(Glu, Tyr) 4:1 as substrate measured after 40 mins in presence of [gamma33P]ATP by scintillation counting method relative to control. In short, it runs like this: as §1
For experiment [15], the target named is Serine/threonine-protein kinase 4 (Homo sapiens) (UniProt Q13043). Nature of the experiment: Inhibition of recombinant full-length human MST1 at 1 uM using KKSRGDYMTMQIG as substrate measured after 40 mins in presence of [gamma33P]ATP by scintillation counting method relative to control.
The target of experiment [16] is Calcium/calmodulin-dependent protein kinase type IV (Homo sapiens) (UniProt Q16566). In words: Inhibition of recombinant full-length human CaMK4 at 1 uM using calmodulin as substrate measured after 40 mins in presence of [gamma33P]ATP by scintillation counting method relative to control.
The species entered for experiment [17] is Homo sapiens. Nature of the experiment: Inhibition of recombinant human BrSK2 […] mutant (2 to end residues) at 1 uM using KKLNRTLSFAEPG as substrate measured after 40 mins in presence of [gamma33P]ATP by scintillation counting method relative to control.
Experiment [18] deals with Ribosomal protein S6 kinase alpha-6 (Homo sapiens) (UniProt Q9UK32). In words: Inhibition of recombinant full-length human Rsk4 at 1 uM using LRRASLG as substrate measured after 40 mins in presence of [gamma33P]ATP by scintillation counting method relative to control.
Experiment [19] addresses Homeodomain-interacting protein kinase 1 (Homo sapiens) (UniProt Q86Z02). In words: Inhibition of recombinant human activated HIPK1 (158 to 555 residues) at 1 uM using myelin basic protein as substrate measured after 40 mins in presence of [gamma33P]ATP by scintillation counting method relative to control.
Experiment [20] deals with Mitogen-activated protein kinase kinase kinase 10 (Homo sapiens) (UniProt Q02779). In words: Inhibition of recombinant human MLK2 (1 to 449 residues) at 1 uM using myelin basic protein as substrate measured after 40 mins in presence of [gamma33P]ATP by scintillation counting method relative to control.
Experiment [21] deals with Eukaryotic translation initiation factor 2-alpha kinase 3 (Homo sapiens) (UniProt Q9NZJ5). Nature of the experiment: Inhibition of recombinant human PEK (536 to end residues) at 1 uM using RSRSRSRSRSRSR as substrate measured after 40 mins in presence of [gamma33P]ATP by scintillation counting method relative to control.

Chain of Mitogen-activated protein kinase kinase kinase 10 (Homo sapiens) (Q02779 whole entry, looked up, the tested form may be a part): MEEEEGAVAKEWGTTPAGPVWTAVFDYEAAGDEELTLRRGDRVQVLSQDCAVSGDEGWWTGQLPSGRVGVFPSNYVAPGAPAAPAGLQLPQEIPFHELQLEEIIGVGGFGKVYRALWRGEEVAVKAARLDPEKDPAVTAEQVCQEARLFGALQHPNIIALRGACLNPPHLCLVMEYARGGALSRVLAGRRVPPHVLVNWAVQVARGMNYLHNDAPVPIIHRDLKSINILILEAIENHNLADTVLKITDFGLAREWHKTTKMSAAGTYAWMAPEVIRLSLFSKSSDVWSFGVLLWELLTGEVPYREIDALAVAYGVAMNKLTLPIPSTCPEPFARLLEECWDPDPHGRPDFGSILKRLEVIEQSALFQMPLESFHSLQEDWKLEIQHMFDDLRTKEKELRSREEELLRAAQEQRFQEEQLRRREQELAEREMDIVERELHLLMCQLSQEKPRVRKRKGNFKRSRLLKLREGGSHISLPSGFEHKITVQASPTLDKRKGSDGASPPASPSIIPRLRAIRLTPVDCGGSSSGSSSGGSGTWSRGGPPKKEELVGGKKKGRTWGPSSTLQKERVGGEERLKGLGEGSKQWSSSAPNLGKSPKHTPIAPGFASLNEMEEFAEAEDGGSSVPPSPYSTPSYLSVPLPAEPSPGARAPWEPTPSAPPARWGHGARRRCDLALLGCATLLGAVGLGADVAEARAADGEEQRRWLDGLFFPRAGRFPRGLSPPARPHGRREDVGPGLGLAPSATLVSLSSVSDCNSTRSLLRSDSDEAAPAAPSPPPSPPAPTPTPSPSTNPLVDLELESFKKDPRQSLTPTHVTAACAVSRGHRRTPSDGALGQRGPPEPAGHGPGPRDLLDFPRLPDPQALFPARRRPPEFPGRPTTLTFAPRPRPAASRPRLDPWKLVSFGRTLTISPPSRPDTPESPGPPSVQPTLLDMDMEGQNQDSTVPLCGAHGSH
Chain of Ribosomal protein S6 kinase alpha-6 (Homo sapiens) (Q9UK32 whole entry, the tested form may be a part): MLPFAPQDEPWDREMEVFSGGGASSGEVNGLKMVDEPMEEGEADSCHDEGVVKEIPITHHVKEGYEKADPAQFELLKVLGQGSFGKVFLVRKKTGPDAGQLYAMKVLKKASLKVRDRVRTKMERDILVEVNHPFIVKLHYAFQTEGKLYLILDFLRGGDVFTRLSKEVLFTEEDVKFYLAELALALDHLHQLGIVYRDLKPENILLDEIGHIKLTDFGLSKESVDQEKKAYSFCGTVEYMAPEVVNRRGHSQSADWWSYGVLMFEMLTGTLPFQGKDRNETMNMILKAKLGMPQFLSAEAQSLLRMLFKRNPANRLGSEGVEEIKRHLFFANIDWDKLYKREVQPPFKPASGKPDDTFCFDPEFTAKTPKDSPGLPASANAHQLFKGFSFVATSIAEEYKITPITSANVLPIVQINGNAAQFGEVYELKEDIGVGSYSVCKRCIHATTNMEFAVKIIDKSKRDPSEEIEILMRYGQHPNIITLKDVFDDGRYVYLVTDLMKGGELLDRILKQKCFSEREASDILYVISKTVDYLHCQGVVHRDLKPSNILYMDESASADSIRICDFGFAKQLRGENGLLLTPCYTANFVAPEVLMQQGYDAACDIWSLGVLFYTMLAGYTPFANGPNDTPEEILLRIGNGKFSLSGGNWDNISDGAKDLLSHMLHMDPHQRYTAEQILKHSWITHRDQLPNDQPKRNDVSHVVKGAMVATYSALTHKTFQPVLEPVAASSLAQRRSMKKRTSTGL
Chain of Dual specificity protein kinase TTK (Homo sapiens), P33981 [S389A] (P33981 whole entry S389A): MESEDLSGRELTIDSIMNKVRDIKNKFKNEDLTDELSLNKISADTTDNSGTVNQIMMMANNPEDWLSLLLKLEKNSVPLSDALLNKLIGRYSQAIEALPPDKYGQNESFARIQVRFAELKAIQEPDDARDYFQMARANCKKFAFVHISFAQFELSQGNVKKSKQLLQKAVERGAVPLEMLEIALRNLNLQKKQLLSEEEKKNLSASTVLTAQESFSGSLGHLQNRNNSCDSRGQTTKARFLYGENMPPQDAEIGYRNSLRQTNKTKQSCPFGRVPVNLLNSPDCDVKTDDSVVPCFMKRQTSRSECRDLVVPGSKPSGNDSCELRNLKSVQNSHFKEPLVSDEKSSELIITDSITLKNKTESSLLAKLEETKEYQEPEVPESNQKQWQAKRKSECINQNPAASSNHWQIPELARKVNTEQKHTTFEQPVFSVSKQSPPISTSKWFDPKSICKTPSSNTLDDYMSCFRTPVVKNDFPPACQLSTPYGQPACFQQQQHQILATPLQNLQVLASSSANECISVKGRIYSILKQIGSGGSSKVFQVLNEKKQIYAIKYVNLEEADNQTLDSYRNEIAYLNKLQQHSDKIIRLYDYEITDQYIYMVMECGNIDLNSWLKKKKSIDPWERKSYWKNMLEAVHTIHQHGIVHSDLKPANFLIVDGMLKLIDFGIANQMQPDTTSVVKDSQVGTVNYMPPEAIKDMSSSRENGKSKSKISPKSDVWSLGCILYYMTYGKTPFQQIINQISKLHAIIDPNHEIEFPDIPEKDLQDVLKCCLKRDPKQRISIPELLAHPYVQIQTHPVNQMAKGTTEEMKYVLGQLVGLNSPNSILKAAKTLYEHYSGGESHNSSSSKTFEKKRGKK
Chain of FKBP12A/mTOR (Homo sapiens) (P62942 2-108 limits assumed, other chains not shown): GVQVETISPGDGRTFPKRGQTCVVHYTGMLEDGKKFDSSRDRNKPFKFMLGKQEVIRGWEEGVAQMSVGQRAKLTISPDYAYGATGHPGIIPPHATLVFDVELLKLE
Chain of Proto-oncogene tyrosine-protein kinase Src (Homo sapiens) (P12931 2-536 limits assumed): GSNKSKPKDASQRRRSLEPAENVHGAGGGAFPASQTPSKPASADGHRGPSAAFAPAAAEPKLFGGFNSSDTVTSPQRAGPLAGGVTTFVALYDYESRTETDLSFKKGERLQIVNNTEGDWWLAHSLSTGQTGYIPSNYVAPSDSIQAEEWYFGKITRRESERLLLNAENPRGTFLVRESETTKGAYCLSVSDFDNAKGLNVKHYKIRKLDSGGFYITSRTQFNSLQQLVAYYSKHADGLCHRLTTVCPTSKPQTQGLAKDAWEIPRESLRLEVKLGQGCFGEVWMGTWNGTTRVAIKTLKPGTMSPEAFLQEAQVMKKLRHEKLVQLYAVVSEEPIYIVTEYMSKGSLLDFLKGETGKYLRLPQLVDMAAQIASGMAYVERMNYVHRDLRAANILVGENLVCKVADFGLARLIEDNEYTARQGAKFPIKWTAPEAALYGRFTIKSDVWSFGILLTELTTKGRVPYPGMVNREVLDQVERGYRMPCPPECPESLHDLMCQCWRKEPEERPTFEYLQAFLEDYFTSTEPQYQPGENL
Chain of Tyrosine-protein kinase CSK (Homo sapiens) (P41240 2-450 limits assumed): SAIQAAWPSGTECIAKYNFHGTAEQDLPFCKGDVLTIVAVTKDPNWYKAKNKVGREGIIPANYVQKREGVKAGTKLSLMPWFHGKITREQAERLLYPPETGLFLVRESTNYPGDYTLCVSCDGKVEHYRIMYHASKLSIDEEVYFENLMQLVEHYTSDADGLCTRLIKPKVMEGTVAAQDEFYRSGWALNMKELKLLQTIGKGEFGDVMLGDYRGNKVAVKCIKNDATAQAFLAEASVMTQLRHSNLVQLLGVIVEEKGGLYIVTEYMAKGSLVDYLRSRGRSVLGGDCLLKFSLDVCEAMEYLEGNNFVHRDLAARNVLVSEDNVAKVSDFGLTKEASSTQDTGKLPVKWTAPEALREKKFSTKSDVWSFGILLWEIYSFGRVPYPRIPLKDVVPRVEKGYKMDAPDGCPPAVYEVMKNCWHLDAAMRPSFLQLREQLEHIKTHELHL
Chain of Calcium/calmodulin-dependent protein kinase type 1 (Homo sapiens) (Q14012 whole entry, looked up, the tested form may be a part): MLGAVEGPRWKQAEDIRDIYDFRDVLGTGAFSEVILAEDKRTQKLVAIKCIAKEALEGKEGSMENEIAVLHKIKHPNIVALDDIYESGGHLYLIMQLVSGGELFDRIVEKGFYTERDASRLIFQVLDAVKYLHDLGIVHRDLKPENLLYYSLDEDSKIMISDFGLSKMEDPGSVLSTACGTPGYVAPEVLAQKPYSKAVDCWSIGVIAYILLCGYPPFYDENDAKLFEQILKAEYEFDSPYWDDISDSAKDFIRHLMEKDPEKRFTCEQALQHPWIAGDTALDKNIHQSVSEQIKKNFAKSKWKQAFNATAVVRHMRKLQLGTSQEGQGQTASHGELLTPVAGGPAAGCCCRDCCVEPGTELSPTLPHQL
Chain of Calcium/calmodulin-dependent protein kinase type IV (Homo sapiens) (Q16566 whole entry): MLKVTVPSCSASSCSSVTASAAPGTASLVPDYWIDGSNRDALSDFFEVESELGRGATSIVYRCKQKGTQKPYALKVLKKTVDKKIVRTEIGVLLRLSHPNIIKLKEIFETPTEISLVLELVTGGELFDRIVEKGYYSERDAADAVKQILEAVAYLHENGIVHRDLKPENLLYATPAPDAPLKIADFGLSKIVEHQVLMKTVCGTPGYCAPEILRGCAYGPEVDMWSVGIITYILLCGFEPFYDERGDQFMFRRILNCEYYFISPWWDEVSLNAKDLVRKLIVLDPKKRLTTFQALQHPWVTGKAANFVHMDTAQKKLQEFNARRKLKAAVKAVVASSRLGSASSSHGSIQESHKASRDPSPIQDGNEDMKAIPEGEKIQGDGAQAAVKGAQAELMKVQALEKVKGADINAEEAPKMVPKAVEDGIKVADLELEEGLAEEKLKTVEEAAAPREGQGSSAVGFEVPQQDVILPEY
Chain of Serine/threonine-protein kinase 4 (Homo sapiens) (Q13043 whole entry): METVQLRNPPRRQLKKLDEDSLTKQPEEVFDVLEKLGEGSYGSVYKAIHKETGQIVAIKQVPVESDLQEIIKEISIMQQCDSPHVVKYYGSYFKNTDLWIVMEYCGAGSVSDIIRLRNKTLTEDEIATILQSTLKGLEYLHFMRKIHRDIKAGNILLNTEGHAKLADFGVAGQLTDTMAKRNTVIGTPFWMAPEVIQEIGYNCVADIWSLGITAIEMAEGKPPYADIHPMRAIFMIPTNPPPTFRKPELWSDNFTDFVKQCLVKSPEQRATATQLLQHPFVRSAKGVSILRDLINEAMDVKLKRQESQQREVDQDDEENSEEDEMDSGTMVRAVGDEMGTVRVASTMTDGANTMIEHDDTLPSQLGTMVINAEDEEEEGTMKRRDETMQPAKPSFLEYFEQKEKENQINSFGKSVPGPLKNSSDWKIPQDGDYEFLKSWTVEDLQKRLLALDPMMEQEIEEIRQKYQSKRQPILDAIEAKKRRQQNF

Regarding `CN(C)C(=O)c1cc2cnc(Nc3ccc(NC(=O)CCCCCCCN=C=S)cc3)nc2n1C1CCCC1`, the inhibition was 0% in [1]; 36% in experiment [3]; 6% in experiment [4]; 4% in [5]; 63% in experiment [6]; -6% in [7]. For the same molecule, the inhibition in experiment [8] was -5%; in experiment [9], 11%; in [10] it was 44%; in [13] it was 76%; in experiment [14], 1%; in [15], 17%. For the same molecule, the inhibition in [16] was -4%; in experiment [17] it was 14%; in experiment [18], 38%; in experiment [19], 9%; in [20] it was 65%; in experiment [21] it was 6%. Further, the pIC50 in experiment [2] is 5.52. The result in experiment [11] was Active. Also, the inhibition result in experiment [12] is “Active”.

The values above are taken from ChEMBL document CHEMBL4376814, “Novel cyclin-dependent kinase 9 (CDK9) inhibitor with suppression of cancer stemness activity against non-small-cell lung cancer” (Eur J Med Chem, 2019).
